Experimental data reported in ChEMBL document CHEMBL1152452, “Modifications incorporated in CpG motifs of oligodeoxynucleotides lead to antagonist activity of toll-like receptors 7 and 9” (2009).
Calls of active or inactive are those of the source. The calls are words filed in the database; no cut-off is given here.

What was measured:
[1] = test system: Mus musculus; test: Immunostimulatory activity in C57BL/6 mouse assessed as inhibition of TLR3 agonist-induced KC production in serum at 10 mg/kg, sc administered 24 hrs prior to TLR3 agonist challenge measured after 2 hrs by Luminex multiplex assay
[2] = test system: Mus musculus; test: Immunostimulatory activity in C57BL/6 mouse assessed as inhibition of 5'-CTATCTGACGTTCTCTGT-3'-induced TNFalpha production in serum at 5 mg/kg, sc administered 24 hrs prior to 5'-CTATCTGACGTTCTCTGT-3' challenge measured after 2 hrs by Luminex multiplex assay; format: functional; conditions: C57BL/6, sc, route subcutaneous
[3] = test system: Mus musculus; test: Immunostimulatory activity in C57BL/6 mouse assessed as inhibition of TLR7 agonist-induced KC production in serum at 5 mg/kg, sc administered 24 hrs prior to TLR7 agonist challenge measured after 2 hrs by Luminex multiplex assay; format: functional; conditions: C57BL/6, sc, route subcutaneous
[4] = test system: Mus musculus; test: Immunostimulatory activity in C57BL/6 mouse assessed as inhibition of 5'-CTATCTGACGTTCTCTGT-3'-induced MCP1 production in serum at 5 mg/kg, sc administered 24 hrs prior to 5'-CTATCTGACGTTCTCTGT-3' challenge measured after 2 hrs by Luminex multiplex assay; format: functional; conditions: C57BL/6, sc, route subcutaneous
[5] = test system: Mus musculus; test: Immunostimulatory activity in C57BL/6 mouse assessed as inhibition of 5'-CTATCTGACGTTCTCTGT-3'-induced IL12 production in serum at 10 mg/kg, sc administered 72 hrs prior to 5'-CTATCTGACGTTCTCTGT-3' challenge measured after 2 hrs by sandwich ELISA; format: functional; conditions: C57BL/6, sc, route subcutaneous
Outline: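 C57BL/6 mice received 10 mg/kg ODN sc in the right flank. The TLR9 agonist ODN was then given at 0.5 mg/kg sc in the left flank 24, 48 or 72 h later. Serum IL-12 was measured by ELISA 2 h after challenge. Naive serum served as reference. Representative of three experiments.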

[6] = test system: Mus musculus; test: Immunostimulatory activity in C57BL/6 mouse assessed as inhibition of LPS-induced IL10 production in serum at 10 mg/kg, sc administered 24 hrs prior to LPS challenge measured after 2 hrs by Luminex multiplex assay
[7] = test system: Mus musculus; test: Immunostimulatory activity in C57BL/6 mouse assessed as inhibition of LPS-induced IL12 production in serum at 10 mg/kg, sc administered 24 hrs prior to LPS challenge measured after 2 hrs by Luminex multiplex assay
[8] = test system: Mus musculus; test: Immunostimulatory activity in C57BL/6 mouse assessed as inhibition of LPS-induced MCP1 production in serum at 10 mg/kg, sc administered 24 hrs prior to LPS challenge measured after 2 hrs by Luminex multiplex assay
[9] = test system: Mus musculus; test: Immunostimulatory activity in C57BL/6 mouse assessed as inhibition of TLR3 agonist-induced IL6 production in serum at 10 mg/kg, sc administered 24 hrs prior to TLR3 agonist challenge measured after 2 hrs by Luminex multiplex assay
[10] = test system: Mus musculus; test: Immunostimulatory activity in C57BL/6 mouse assessed as inhibition of LPS-induced TNFalpha production in serum at 10 mg/kg, sc administered 24 hrs prior to LPS challenge measured after 2 hrs by Luminex multiplex assay
[11] = test system: Mus musculus; test: Immunostimulatory activity in C57BL/6 mouse assessed as inhibition of LPS-induced IP10 production in serum at 10 mg/kg, sc administered 24 hrs prior to LPS challenge measured after 2 hrs by Luminex multiplex assay
[12] = test system: Mus musculus; test: Immunostimulatory activity in C57BL/6 mouse assessed as inhibition of TLR3 agonist-induced MIG production in serum at 10 mg/kg, sc administered 24 hrs prior to TLR3 agonist challenge measured after 2 hrs by Luminex multiplex assay
[13] = test system: Mus musculus; test: Immunostimulatory activity in C57BL/6 mouse assessed as inhibition of 5'-CTATCTGACGTTCTCTGT-3'-induced MIG production in serum at 5 mg/kg, sc administered 24 hrs prior to 5'-CTATCTGACGTTCTCTGT-3' challenge measured after 2 hrs by Luminex multiplex assay; format: functional; conditions: C57BL/6, sc, route subcutaneous
[14] = test system: Mus musculus; test: Immunostimulatory activity in C57BL/6 mouse assessed as inhibition of TLR7 agonist-induced IP10 production in serum at 5 mg/kg, sc administered 24 hrs prior to TLR7 agonist challenge measured after 2 hrs by Luminex multiplex assay; format: functional; conditions: C57BL/6, sc, route subcutaneous
[15] = test system: Mus musculus; test: Immunostimulatory activity in C57BL/6 mouse assessed as inhibition of 1 mg/kg 5'-CTATCTGACGTTCTCTGT-3'-induced IL12 production in serum at 10 mg/kg, sc administered 24 hrs prior to 5'-CTATCTGACGTTCTCTGT-3' challenge measured after 2 hrs by sandwich ELISA; format: functional
Outline: (§1)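 C57BL/6 mice received 10 mg/kg ODN sc in the right flank. After 24 h, the CpG TLR9 agonist ODN was given sc in the left flank at 0.25, 0.5 or 1 mg/kg. Serum IL-12 was measured by ELISA 2 h after challenge. Naive mice served as reference. Representative of two experiments.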

[16] = test system: Mus musculus; test: Immunostimulatory activity in C57BL/6 mouse assessed as inhibition of TLR7 agonist-induced IL6 production in serum at 5 mg/kg, sc administered 24 hrs prior to TLR7 agonist challenge measured after 2 hrs by Luminex multiplex assay; format: functional; conditions: C57BL/6, sc, route subcutaneous
[17] = test system: Mus musculus; test: Immunostimulatory activity in C57BL/6 mouse assessed as inhibition of 0.25 mg/kg 5'-CTATCTGACGTTCTCTGT-3'-induced IL12 production in serum at 10 mg/kg, sc administered 24 hrs prior to 5'-CTATCTGACGTTCTCTGT-3' challenge measured after 2 hrs by sandwich ELISA; format: functional
Outline: as §1

[18] = test system: Mus musculus; test: Immunostimulatory activity in C57BL/6 mouse assessed as inhibition of 5'-CTATCTGACGTTCTCTGT-3'-induced IP10 production in serum at 5 mg/kg, sc administered 24 hrs prior to 5'-CTATCTGACGTTCTCTGT-3' challenge measured after 2 hrs by Luminex multiplex assay; format: functional; conditions: C57BL/6, sc, route subcutaneous
[19] = test system: Mus musculus; test: Immunostimulatory activity in C57BL/6 mouse assessed as inhibition of LPS-induced MIP1a production in serum at 10 mg/kg, sc administered 24 hrs prior to LPS challenge measured after 2 hrs by Luminex multiplex assay
[20] = test system: Mus musculus; test: Immunostimulatory activity in C57BL/6 mouse assessed as inhibition of TLR3 agonist-induced TNFalpha production in serum at 10 mg/kg, sc administered 24 hrs prior to TLR3 agonist challenge measured after 2 hrs by Luminex multiplex assay

SMILES: COC1[C@H](n2cnc3c(=O)[nH]c(N)nc32)O[C@H](COP(=O)(S)O[C@H]2C[C@H](n3cc(C)c(N)nc3=O)O[C@@H]2COP(=O)(S)O[C@H]2C[C@H](n3cnc4c(N)ncnc43)O[C@@H]2COP(=O)(S)O[C@H]2C[C@H](n3cnc4c(=O)[nH]c(N)nc43)O[C@@H]2COP(=O)(S)O[C@H]2C[C@H](n3cc(C)c(=O)[nH]c3=O)O[C@@H]2COP(=O)(S)O[C@H]2C[C@H](n3ccc(N)nc3=O)O[C@@H]2COP(=O)(S)O[C@H]2C[C@H](n3cc(C)c(=O)[nH]c3=O)O[C@@H]2COP(=O)(S)O[C@H]2C[C@H](n3cnc4c(N)ncnc43)O[C@@H]2COP(=O)(S)O[C@H]2C[C@H](n3cc(C)c(=O)[nH]c3=O)O[C@@H]2COP(=O)(S)O[C@H]2C[C@H](n3ccc(N)nc3=O)O[C@@H]2CO)[C@H]1OP(=O)(S)OC[C@H]1O[C@@H](n2cc(C)c(=O)[nH]c2=O)C[C@@H]1OP(=O)(S)OC[C@H]1O[C@@H](n2cc(C)c(=O)[nH]c2=O)C[C@@H]1OP(=O)(S)OC[C@H]1O[C@@H](n2ccc(N)nc2=O)C[C@@H]1OP(=O)(S)OC[C@H]1O[C@@H](n2cc(C)c(=O)[nH]c2=O)C[C@@H]1OP(=O)(S)OC[C@H]1O[C@@H](n2ccc(N)nc2=O)C[C@@H]1OP(=O)(S)OC[C@H]1O[C@@H](n2cc(C)c(=O)[nH]c2=O)C[C@@H]1OP(=O)(S)OC[C@H]1O[C@@H](n2cnc3c(=O)[nH]c(N)nc32)C[C@@H]1OP(=O)(S)OC[C@H]1O[C@@H](n2cc(C)c(=O)[nH]c2=O)C[C@@H]1O (stereo not given in full)
- Activity [1]: inactive
- inhibition in vivo at 5 mg/kg [2]: 50%
- inhibition in vivo at 5 mg/kg [3]: 50%
- inhibition in vivo at 5 mg/kg [4]: 50%
- inhibition in vivo at 10 mg/kg [5]: 35%
- Activity [6]: inactive
- Activity [7]: inactive
- Activity [8]: inactive
- Activity [9]: inactive
- Activity [10]: inactive
- Activity [11]: inactive
- Activity [12]: inactive
- inhibition in vivo at 5 mg/kg [13]: 50%
- inhibition in vivo at 5 mg/kg [14]: 50%
- inhibition (INH) [15]: 46%
- inhibition in vivo at 5 mg/kg [16]: 50%
- inhibition (INH) [17]: 85%
- inhibition in vivo at 5 mg/kg [18]: 50%
- Activity [19]: inactive
- Activity [20]: inactive
